This passage reports CC50, MCC and EC50 results from ChEMBL document CHEMBL1142666, “Novel [2',5'-bis-O-(tert-butyldimethylsilyl)-beta-D-ribofuranosyl]- 3'-spiro-5''-(4''-amino-1'',2''-oxathiole-2'',2" -dioxide) derivatives with anti-HIV-1 and anti-human-cytomegalovirus activity” (J Med Chem, 2005).

SMILES strings stand for the structures.

What all share (conditions): Homo sapiens
For assay [1], the system named is MT4. Briefly: Cytostatic concentration required to inhibit MT-4 cell proliferation. In kind it is functional. The procedure, abridged:
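Mock-infected MT-4 cells (3 × 10^5/mL) incubated with compound dilutions for 5 days. Viable cells counted by trypan blue exclusion. CC50 = concentration reducing viable MT-4 cell number by 50%.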

For assay [2], the system named is HEL. Briefly: Minimal cytotoxic concentration required to cause microscopically visible alteration of cell morphology in HEL Cells. In kind it is functional. The gist of the method:
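Uninfected HEL cells exposed to compound. Minimum cytotoxic concentration is the lowest level giving a microscopically detectable change in cell morphology.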

In assay [3] the test system is CCRF-CEM. Nature of the assay: Effective concentration required to inhibit HIV-2 ROD in CEM cell culture. In kind it is functional, cell-based. The procedure, abridged: (§1)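 CEM cells (4 × 10^5/mL) infected at ~100 CCID50/mL and mixed with compound dilutions. Giant cell formation scored microscopically at day 4. EC50 = concentration inhibiting virus-induced cytopathicity by 50%.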

The test system of assay [4] is CCRF-CEM. Nature of the assay: Effective concentration required to inhibit HIV-1 IIIB in CEM cell culture. The class given is functional, cell-based. The gist of the method:
as §1

Assay [5] relates to MT4. Briefly: Effective concentration required to inhibit HIV-2 ROD in MT-4 cell culture. In kind it is functional, cell-based. The gist of the method: (§2)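 MT-4 cells (3 × 10^5/mL) infected at ~100 CCID50/mL and mixed with compound dilutions. Cytopathicity read by trypan blue exclusion at day 5. EC50 = concentration giving 50% protection against virus-induced loss of viability.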

Assay [6] relates to MT4. Briefly: Effective concentration required to inhibit HIV-1 IIIB in MT-4 cell culture. In kind it is functional, cell-based. The gist of the method:
as §2

Assay [7] deals with HEL. Nature of the assay: Effective concentration required to inhibit HCMV Davis in HEL Cells. In kind it is functional, cell-based. The procedure, abridged: (§3)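 Confluent HEL cells infected with HCMV at 100 PFU/well. After 1-2 h, residual virus removed and MEM with 2% inactivated FCS added, with compound in duplicate at 5-fold dilution steps. After 7 days at 37 °C in 5% CO2, cells fixed with ethanol and Giemsa-stained; plaques or CPE scored microscopically. IC50 interpolated graphically; mean of two independent experiments.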

For assay [8], the system named is CCRF-CEM. Nature of the assay: Cytostatic concentration of the cell proliferation. The class given is functional.
Assay [9] deals with HEL. Briefly: Cytostatic concentration required to inhibit HEL cell proliferation. The class given is functional. The gist of the method:
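HEL fibroblasts seeded at 5 × 10^3 cells/well and grown 24 h, then given compound in duplicate. After 3 days at 37 °C in 5% CO2, cell number read on a Coulter counter. CC50 = concentration reducing cell growth by 50%.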

Assay [10] relates to HEL. Nature of the assay: Effective concentration required to inhibit HCMV AD-169 in HEL Cells. The class given is functional, cell-based. The procedure, abridged:
as §3

The test system of assay [11] is CCRF-CEM. Briefly: Cytostatic concentration required to inhibit CEM cell proliferation. In kind it is functional. The gist of the method: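 CEM cells, mock-infected, grown with serial compound dilutions for 4 days. CC50 taken as the concentration that inhibits CEM cell proliferation by 50%.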

Consider `Cc1cn([C@@H]2O[C@H](CO[Si](C)(C)C(C)(C)C)[C@@]3(OS(=O)(=O)C=C3NCCC(N)=O)[C@H]2O[Si](C)(C)C(C)(C)C)c(=O)n(C)c1=O`, for which the results for the CC50 in the assay on MT4 [1], in the assay on CCRF-CEM [8] and in the assay with HEL [9] were 20 µM, 21 µM and 14.8 µM, respectively. Further, the MCC in the assay with HEL [2] was ≥ 80 µM. The EC50 with CCRF-CEM [3] was > 10 µM; with CCRF-CEM [4], 5 µM; in the assay with MT4 [5], > 10 µM; in the assay with MT4 [6] it was > 10 µM; in the assay with HEL [7], 29 µM; with HEL [10] it was > 16 µM.
Consider `Cc1cn([C@@H]2O[C@H](CO[Si](C)(C)C(C)(C)C)[C@@]3(OS(=O)(=O)C=C3NC(=O)C(N)=O)[C@H]2O[Si](C)(C)C(C)(C)C)c(=O)n(C)c1=O`, for which the CC50 was determined as 9.96 µM with CCRF-CEM [11], 9.59 µM in the assay on MT4 [1] and 14.5 µM in the assay with HEL [9]. Further, in the assay with HEL [2], the MCC is ≥ 16 µM. In addition, the EC50 in the assay on CCRF-CEM [3] is > 10 µM; in the assay on CCRF-CEM [4], 0.028 µM; in the assay with MT4 [5] it was > 2 µM; in the assay on MT4 [6], 0.057 µM; with HEL [7], 6.5 µM; in the assay on HEL [10], 6.5 µM.
Take `C=C(C)C(=O)NC(=O)NC1=CS(=O)(=O)O[C@@]12[C@@H](CO[Si](C)(C)C(C)(C)C)O[C@@H](n1cc(C)c(=O)n(C)c1=O)[C@@H]2O[Si](C)(C)C(C)(C)C`: the results for the CC50 in the assay with CCRF-CEM [11], in the assay on MT4 [1] and with HEL [9] were 1.2 µM, 1.19 µM and 1.2 µM, respectively. The compound also came in with an MCC in the assay with HEL [2] of 20 µM. Also, the EC50 was > 0.8 µM in the assay on CCRF-CEM [3]; > 0.8 µM in the assay with CCRF-CEM [4]; > 0.8 µM in the assay with MT4 [5]; > 0.8 µM in the assay on MT4 [6]; > 4 µM in the assay with HEL [7]; > 20 µM in the assay with HEL [10].
`COC(=O)NC1=CS(=O)(=O)O[C@@]12[C@@H](CO[Si](C)(C)C(C)(C)C)O[C@@H](n1cc(C)c(=O)n(C)c1=O)[C@@H]2O[Si](C)(C)C(C)(C)C`: the CC50 with CCRF-CEM [11] was 30.7 µM; in the assay with MT4 [1] it was 29.9 µM; in the assay with HEL [9], > 200 µM. In addition, the MCC with HEL [2] was ≥ 50 µM. The EC50 in the assay on CCRF-CEM [3] was > 20 µM; with CCRF-CEM [4], > 20 µM; in the assay with MT4 [5] it was > 20 µM; with MT4 [6] it was > 20 µM; in the assay on HEL [7] it was 25 µM; with HEL [10], ≥ 20 µM.
Take `Cc1cn([C@@H]2O[C@H](CO[Si](C)(C)C(C)(C)C)[C@@]3(OS(=O)(=O)C=C3NCC(=O)O)[C@H]2O[Si](C)(C)C(C)(C)C)c(=O)n(C)c1=O`: the CC50 amounted to 65 µM in the assay with CCRF-CEM [11], 30 µM with MT4 [1] and 136 µM in the assay on HEL [9]. The MCC in the assay with HEL [2] came out at 300 µM. Also, the EC50 was > 10 µM with CCRF-CEM [3]; > 10 µM with CCRF-CEM [4]; > 10 µM in the assay with MT4 [5]; > 10 µM with MT4 [6]; 32 µM in the assay with HEL [7]; ≥ 50 µM with HEL [10].
As for `Cc1cn([C@@H]2O[C@H](CO[Si](C)(C)C(C)(C)C)[C@@]3(OS(=O)(=O)C=C3NCCC(=O)O)[C@H]2O[Si](C)(C)C(C)(C)C)c(=O)n(C)c1=O`, the cytotoxic concentration (CC50) was 19.4 µM in the assay on CCRF-CEM [11], 11.5 µM with MT4 [1] and 34 µM in the assay on HEL [9]. For the same compound, the MCC in the assay with HEL [2] was 80 µM. The EC50 is > 10 µM with CCRF-CEM [3]; > 10 µM with CCRF-CEM [4]; > 50 µM in the assay on MT4 [5]; > 50 µM in the assay on MT4 [6]; 8 µM with HEL [7]; > 16 µM with HEL [10].
`Cc1cn([C@@H]2O[C@H](CO[Si](C)(C)C(C)(C)C)[C@@]3(OS(=O)(=O)C=C3NCC(N)=O)[C@H]2O[Si](C)(C)C(C)(C)C)c(=O)n(C)c1=O`: the CC50 in the assay on CCRF-CEM [11] was found to be 14.6 µM; in the assay on MT4 [1], 14.9 µM; in the assay on HEL [9], 13.5 µM. The MCC with HEL [2] came out at 16 µM. Further, the EC50 in the assay with CCRF-CEM [3] was > 2 µM; in the assay with CCRF-CEM [4] it was > 2 µM; in the assay with MT4 [5] it was > 10 µM; with MT4 [6], > 10 µM; with HEL [7] it was > 3.2 µM; in the assay with HEL [10], > 3.2 µM.
For `COC(=O)CNC1=CS(=O)(=O)O[C@@]12[C@@H](CO[Si](C)(C)C(C)(C)C)O[C@@H](n1cc(C)c(=O)n(C)c1=O)[C@@H]2O[Si](C)(C)C(C)(C)C`, the values for the CC50 with CCRF-CEM [11], with MT4 [1] and with HEL [9] were 96 µM, 105 µM and 160 µM, respectively. The MCC with HEL [2] was ≥ 400 µM. Besides, the concentration giving a half-maximal response (EC50) in the assay with CCRF-CEM [3] was > 125 µM; in the assay on CCRF-CEM [4], 0.6 µM; with MT4 [5], > 125 µM; with MT4 [6], 1.61 µM; with HEL [7], > 400 µM; with HEL [10], > 400 µM.
As for `COC(=O)CC(=O)NC1=CS(=O)(=O)O[C@@]12[C@@H](CO[Si](C)(C)C(C)(C)C)O[C@@H](n1cc(C)c(=O)n(C)c1=O)[C@@H]2O[Si](C)(C)C(C)(C)C`, the cytotoxic concentration (CC50) in the assay on CCRF-CEM [11] was 29.7 µM; in the assay with MT4 [1], 11.9 µM; in the assay on HEL [9] it was 29 µM. Also, the MCC in the assay with HEL [2] was found to be 400 µM. The EC50 with CCRF-CEM [3] was > 25 µM; in the assay on CCRF-CEM [4], ≥ 5 µM; with MT4 [5], > 5 µM; in the assay with MT4 [6], 19.5 µM; in the assay on HEL [7], 10 µM; with HEL [10], 9 µM.
Turning to `CCOC(=O)CNC(=O)NC1=CS(=O)(=O)O[C@@]12[C@@H](CO[Si](C)(C)C(C)(C)C)O[C@@H](n1cc(C)c(=O)n(C)c1=O)[C@@H]2O[Si](C)(C)C(C)(C)C`, the CC50 came to 5.02 µM in the assay on CCRF-CEM [11], 3.78 µM with MT4 [1] and 13 µM in the assay on HEL [9]. In the assay on HEL [2], this compound registered an MCC of 16 µM. Further, the concentration giving a half-maximal response (EC50) with CCRF-CEM [3] was > 2 µM; in the assay on CCRF-CEM [4], > 2 µM; in the assay on MT4 [5] it was > 2 µM; in the assay on MT4 [6], > 2 µM; with HEL [7], > 3.2 µM; in the assay with HEL [10], > 3.2 µM.

As a reminder, the CC50 is the concentration at which the toxic effect on the cells reaches its halfway point. For orientation: EC50 means the concentration giving half of the maximal effect.
